The results in this text go back to ChEMBL document CHEMBL4825737, “Design, synthesis, and biological evaluation of novel 6-(pyridin-3-yl) quinazolin-4(3H)-one derivatives as potential anticancer agents via PI3K inhibition” (Bioorg Med Chem, 2021).

What all share (format): functional, cell-based
Test [1] relates to HCC827. Briefly: Antiproliferative activity against human HCC827 cells assessed as reduction in cell viability measured after 72 hrs by flow cytometry analysis. The note with it: HCC827, 72 h. In outline: (§1)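 Cells in RPMI 1640 with 10% FBS and penicillin/streptomycin/amphotericin B, seeded at 2.5–3 × 10⁴ per well. Grown adherent in fresh medium for 24 h, then exposed to a range of compound concentrations for 72 h. Living cell numbers counted by flow cytometry; IC50 calculated. Mean ± SD from three experiments.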
For orientation: In flow cytometry, cells or beads pass a laser one at a time.

Test [2] can be described thus: Antiproliferative activity against human LM3 cells assessed as reduction in cell viability measured after 72 hrs by flow cytometry analysis. The note with it: GILM3, 72 h. In outline:
as §1

Test [3] deals with SH-SY5Y. Briefly: Antiproliferative activity against human SH-SY5Y assessed as reduction in cell viability measured after 72 hrs by flow cytometry analysis. In outline:
as §1

Test [4] deals with HEL. Briefly: Antiproliferative activity against human HEL cells assessed as reduction in cell viability measured after 72 hrs by flow cytometry analysis. In outline: as §1

As to `CCCCC(=O)Nc1ccc(-c2ccc3ncn(Cc4ccccc4)c(=O)c3c2)cn1`, the IC50 in test [1], in test [2], in test [3] and in test [4] was above 40 µM in each case.
As to `CCC(=O)Nc1ccc(-c2ccc3ncn(CC(=O)N4CCOCC4)c(=O)c3c2)cn1`, the IC50 in test [1], in test [2], in test [3] and in test [4] was above 40 µM in each case.
For `COCC(=O)Nc1ccc(-c2ccc3ncn(Cc4ccccc4)c(=O)c3c2)cn1`, the IC50 in test [1], in test [2], in test [3] and in test [4] was above 40 µM in each case.
For the molecule `Cc1ccc(Cn2cnc3ccc(-c4ccc(N(C(=O)c5ccccc5)C(=O)c5ccccc5)nc4)cc3c2=O)cc1`, the IC50 in test [1] is 29.2 µM; in test [2], above 40 µM; in test [3], above 40 µM; in test [4], above 40 µM.
In the case of `Cn1c(=O)n(-c2ccc(C(C)(C)C#N)cc2)c2c3cc(-c4cnc5ccccc5c4)ccc3ncc21` [DACTOLISIB], the IC50 in test [1] was 0.53 µM; in test [2], 1.31 µM; in test [3], 0.79 µM; in test [4], 0.29 µM.
The corresponding values for `CCCCC(=O)Nc1ccc(-c2ccc3ncn(Cc4ccc5c(c4)OCO5)c(=O)c3c2)cn1` are above 40 µM, above 40 µM, above 40 µM and above 40 µM.
Taken in the same sequence, the figures for `CCCCC(=O)Nc1ccc(-c2ccc3ncn(CCN4CCOCC4)c(=O)c3c2)cn1` were 29 µM, above 40 µM, above 40 µM and above 40 µM.
Taken in the same sequence, the figures for `CCC(=O)Nc1ccc(-c2ccc3ncn(CCN4CCOCC4)c(=O)c3c2)cn1` were above 40 µM, above 40 µM, above 40 µM and above 40 µM.

As a reminder, the IC50 is the concentration that gives 50% inhibition.
